Active and inactive are the calls of the source. The calls are words filed in the database; no cut-off is given here.
Experiments:
[1] = Stability in human serum assessed as half life at 10 mg/ml by UPLC-MS analysis; assay type: ADME, cell-free
Procedure, shortened: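 Peptides dissolved in PBS and incubated in 25% human serum. Intact peptide remaining followed over time to at least 6 h; half-life taken as time to 50% stability.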

Staphylococcus aureus [2] = assay: Antimicrobial activity against Staphylococcus aureus NE934 harboring single transposon insertion mutation in staphopain B at 30 uM incubated for 18 hrs relative to control; assay type: functional
Procedure, shortened: (§1)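 CA-MRSA USA300 LAC derivative JE2 and single transposon insertion mutants derived from JE2, each lacking an extracellular protease gene, were exposed to peptides up to 30 μM. The read-out was percent growth inhibition. Peptides were dissolved in PBS, and tests were run in triplicate.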

Escherichia coli [3] = assay: Induction of outer membrane permeabilization in Escherichia coli ATCC 11775 measured for 20 mins by NPN uptake assay; assay type: functional, organism-based
Staphylococcus aureus [4] = assay: Antimicrobial activity against Staphylococcus aureus NE1506 harboring single transposon insertion mutation in V8 protease at 30 uM incubated for 18 hrs relative to control; assay type: functional; procedure, shortened: as §1
[5] = Toxicity in neutropenic CD-1 mouse deep thigh infection model infected with Acinetobacter baumannii ATCC 19606 assessed as body weight change at 0.17 mg/kg, ip measured after 4 days; assay type: organism-based; conditions: in vivo, 96 h, time 4 day
Procedure, shortened: (§2)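 Neutropenic mice infected intramuscularly in the right thigh with 10⁶ cells per mL of A. baumannii ATCC 19606. […] Body weight monitored for toxicity. Euthanasia 4 days post-infection (day 8). n = 6 per group, from three inocula.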

Klebsiella pneumoniae [6] = assay: Induction of outer membrane permeabilization in Klebsiella pneumoniae ATCC 13883 measured for 20 mins by NPN uptake assay; assay type: functional, organism-based
Procedure, shortened: (§3)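 Outer-membrane permeabilization of Gram-negative bacteria read as rise in fluorescence of the lipophilic dye NPN, which enters only when outer-membrane integrity is compromised. Peptides applied at their MIC against the respective strain; polymyxin B and levofloxacin as reference antibiotics. Triplicates.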

[7] = Toxicity against reconstructed human skin model assessed as tissue viability at 50 uM incubated for 1 hr followed by compound washout measured after 42 hrs by MTT assay; assay type: tissue-based, Skin of body; conditions: read-out: Activity
Procedure, shortened: (§4)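 Reconstructed human epidermis with stratum corneum, per OECD TG 439 skin irritation guideline. Tissues exposed 1 h to peptide at 50 μM, then 42 h post-treatment incubation. Viability read by MTT. Controls were SDS and melittin.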

Pseudomonas aeruginosa [8] = assay: Depolarization of cytoplasmic membrane in Pseudomonas aeruginosa PAO1 at MIC measured for 45 mins by DiSC3-(5) dye based assay; assay type: functional, organism-based
Procedure, shortened: (§5)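 Bacteria loaded with membrane-potential dye DiSC3-(5), then treated with peptide at its MIC for the respective strain; depolarization read as rise in dye fluorescence; polymyxin B and levofloxacin as reference antibiotics.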

Mus musculus [9] = assay: Induction of wound healing activity in immunosuppressed Balb/c mouse excisional dorsal wound infection model infected with Acinetobacter baumannii NCTC 13301 assessed as decrease in serocellular crust at about 10 mg/kg treated for 7 days once daily measured after 20 days; assay type: functional, organism-based; conditions: time 20.0 day
Acinetobacter baumannii [10] = assay: Antimicrobial activity against colistin/meropenem-resistant Acinetobacter baumannii GSAB 164 incubated for 18 to 20 hrs by broth microdilution assay; assay type: functional; conditions: time 18-20 hrs
Procedure, shortened: (§6)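 Broth microdilution assay. MIC was taken as the lowest peptide concentration that inhibited visible growth of the bacteria. Peptides were dissolved in PBS, and experiments were run in triplicate.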

Acinetobacter baumannii [11] = assay: Anti-infective activity against Acinetobacter baumannii ATCC 19606 infected in neutropenic CD-1 mouse deep thigh infection model assessed as reduction in bacterial load at 0.17 mg/kg, ip measured after 4 days; assay type: functional, organism-based; conditions: time 4.0 day
Procedure, shortened: (§7)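 Neutropenic mice infected intramuscularly in right thigh with 10⁶ cells per mL A. baumannii ATCC 19606; single intraperitoneal peptide dose at 10× MIC; bacterial load determined 4 days after treatment (euthanized day 8); n = 6 per group from three inocula; one-way ANOVA with Dunnett's test versus untreated.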

Klebsiella pneumoniae [12] = assay: Depolarization of cytoplasmic membrane in Klebsiella pneumoniae ATCC 13883 at MIC measured for 45 mins by DiSC3-(5) dye based assay; assay type: functional, organism-based; procedure, shortened: as §5
Escherichia coli [13] = assay: Antimicrobial activity against Escherichia coli ATCC 25922 incubated for 18 to 20 hrs by broth microdilution assay; assay type: functional; conditions: time 18-20 hrs; procedure, shortened: as §6
Escherichia coli [14] = assay: Antimicrobial activity against Escherichia coli TOP10 at pH 6 to 8; assay type: functional, organism-based
Procedure, shortened: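 E. coli TOP10 broth microdilution with growth medium at pH 8 and pH 6; MIC taken as lowest concentration inhibiting visible growth.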

Pseudomonas aeruginosa [15] = assay: Induction of outer membrane permeabilization in Pseudomonas aeruginosa PAO1 measured for 20 mins by NPN uptake assay; assay type: functional, organism-based; procedure, shortened: as §3
Acinetobacter baumannii [16] = assay: Antimicrobial activity against Acinetobacter baumannii CIP7010 incubated for 16 to 20 hrs; assay type: functional; conditions: time 16-20 hrs; procedure, shortened: as §6
Staphylococcus aureus [17] = assay: Antimicrobial activity against Staphylococcus aureus NE163 harboring single transposon insertion mutation in aureolysin at 30 uM incubated for 18 hrs relative to control; assay type: functional; procedure, shortened: as §1
Acinetobacter baumannii [18] = assay: Induction of outer membrane permeabilization in Acinetobacter baumannii ATCC 19606 measured for 20 mins by NPN uptake assay; assay type: functional, organism-based
Mus musculus [19] = assay: Induction of wound healing activity in immunosuppressed Balb/c mouse excisional dorsal wound infection model infected with Acinetobacter baumannii NCTC 13301 assessed as reduction in necrosis of epidermal tissue at wound edges at about 10 mg/kg treated for 7 days once daily; assay type: functional, organism-based; conditions: time 7.0 day
[20] = Toxicity in immunosuppressed Balb/c mouse excisional dorsal wound infection model infected with Acinetobacter baumannii NCTC 13301 assessed as body weight loss at about 10 mg/kg treated for 7 days once daily measured after 45 days; assay type: organism-based; conditions: in vivo, 1080 h, time 45 day
Procedure, shortened: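 Excisional dorsal wound model in immunosuppressed mice infected with 5 × 10⁴ cells per mL of A. baumannii. Treated, PBS-treated and untreated groups were compared. Body weight and survival were followed for 45 days.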

Acinetobacter baumannii [21] = assay: Depolarization of cytoplasmic membrane in Acinetobacter baumannii ATCC 19606 at MIC measured for 45 mins by DiSC3-(5) dye based assay; assay type: functional, organism-based; procedure, shortened: as §5
Staphylococcus aureus [22] = assay: Depolarization of cytoplasmic membrane in Staphylococcus aureus ATCC 12600 at MIC measured for 45 mins by DiSC3-(5) dye based assay; assay type: functional, organism-based; procedure, shortened: as §5
[23] = Toxicity in immunosuppressed Balb/c mouse excisional dorsal wound infection model infected with Acinetobacter baumannii NCTC 13301 assessed as decrease in animal survival at about 10 mg/kg treated for 7 days once daily measured after 45 days; assay type: organism-based; conditions: in vivo, 1080 h, time 45 day
[24] = Toxicity against reconstructed human skin model assessed as irritation at 50 uM incubated for 1 hr followed by compound washout measured after 42 hrs by MTT assay; assay type: tissue-based, Skin of body; procedure, shortened: as §4
Lipid bilayer = assay: Induction of pore formation in POPC/POPG SLBs at 1 uM measured for 2 hrs by real-time AFM analysis; conditions: filed as activator
Procedure, shortened: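 Real-time AFM topography of supported lipid bilayers of POPC:POPG 1:1 mol/mol, checked defect-free and vesicle-free before peptide addition. P:L 1:500, final peptide 1 μM. Images at 1 × 1 μm², 400 × 400 nm² and 200 × 200 nm², height scale 2 nm. Pores followed over 2 h.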

Escherichia coli [25] = assay: Depolarization of cytoplasmic membrane in Escherichia coli ATCC 11775 at MIC measured for 45 mins by DiSC3-(5) dye based assay; assay type: functional, organism-based; procedure, shortened: as §5
Enterococcus faecium = assay: Depolarization of cytoplasmic membrane in Enterococcus faecium ATCC 700221 at MIC measured for 45 mins by DiSC3-(5) dye based assay; assay type: functional, organism-based; procedure, shortened: as §5
Mus musculus [26] = assay: Induction of wound healing activity in immunosuppressed Balb/c mouse excisional dorsal wound infection model infected with Acinetobacter baumannii NCTC 13301 assessed as reduction in wound expansion at about 10 mg/kg treated for 7 days once daily; assay type: functional, organism-based; conditions: time 7.0 day
Staphylococcus aureus [27] = assay: Antimicrobial activity against Staphylococcus aureus NE1740 harboring single transposon insertion mutation in staphopain A at 30 uM incubated for 18 hrs relative to control; assay type: functional; procedure, shortened: as §1
[28] = Hemolytic activity against human RBC incubated for 1 hr by microplate reader analysis; assay type: toxicity, cell-based, Erythrocyte; conditions: red blood cells (erythrocytes)
Procedure, shortened: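 Human red blood cells exposed to peptides up to 50 μM; hemolysis measured, IC50 derived where reached.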

[29] = Toxicity in neutropenic CD-1 mouse deep thigh infection model infected with Acinetobacter baumannii ATCC 19606 assessed as body weight change at 0.18 mg/kg, ip measured after 4 days; assay type: organism-based; conditions: in vivo, 96 h, time 4 day; procedure, shortened: as §2
Acinetobacter baumannii [30] = assay: Anti-infective activity against Acinetobacter baumannii ATCC 19606 infected in neutropenic CD-1 mouse deep thigh infection model assessed as reduction in bacterial load at 0.18 mg/kg, ip measured after 4 days; assay type: functional, organism-based; conditions: time 4.0 day; procedure, shortened: as §7

Substance | half-life at 10 mg/ml [1] [h] | inhibition at 30 µM (Staphylococcus aureus [2]) [%] | Activity (Escherichia coli [3]) | inhibition at 30 µM (Staphylococcus aureus [4]) [%] | Activity (Klebsiella pneumoniae [6]) | viability at 1 h, 50 µM [7] [%] | Activity (Pseudomonas aeruginosa [8]) | Activity (Klebsiella pneumoniae [12]) | Activity (Pseudomonas aeruginosa [15]) | inhibition at 30 µM (Staphylococcus aureus [17]) [%] | Activity (Acinetobacter baumannii [18]) | Activity (Acinetobacter baumannii [21]) | Activity (Staphylococcus aureus [22]) | Activity [24] | Activity (Escherichia coli [25]) | Activity (Enterococcus faecium) | inhibition at 30 µM (Staphylococcus aureus [27]) [%] | IC50 at 1 h [28] [µM] | further results
H-KKKKLKKILKKLFQFINQLDNQLQDIKKKK-NH2 | > 6 | < 45 | Active | < 45 | Active | 100 | Active | Active | Active | < 45 | inactive | Active | Active | Non-Toxic | Active | Active | < 45 | > 50 | Activity [5]: Non-Toxic; Activity (Mus musculus [9]): inactive; MIC (Acinetobacter baumannii [10]): 1 µM; Activity (Acinetobacter baumannii [11]): inactive; MIC (Escherichia coli [13]): 1 µM; Activity (Escherichia coli [14]): Active; MIC (Acinetobacter baumannii [16]): 0.5 µM; Activity (Mus musculus [19]): Active; Activity [20]: Toxic; Activity [23]: Toxic; Activity (Lipid bilayer): Active; Activity (Mus musculus [26]): Active
H-KKKKKLKKILKKLFQFINQLDNQLQDIKKKKK-OH | > 6 | < 45 | Active | < 45 | Active | 100 | Active | Active | Active | < 45 | inactive | Active | Active | Non-Toxic | Active | Active | < 45 | > 50 | Activity [29]: Non-Toxic; Activity (Acinetobacter baumannii [30]): inactive

Reference: ChEMBL document CHEMBL5576140, “Computational Design of Pore-Forming Peptides with Potent Antimicrobial and Anticancer Activities” (J Med Chem, 2024)
